Reference: ChEMBL document CHEMBL4402517, “Rational modification of Mannich base-type derivatives as novel antichagasic compounds: Synthesis, in vitro and in vivo evaluation” (Bioorg Med Chem, 2019)
Calls of active or inactive are those of the source. The calls are words filed in the database; no cut-off is given here.

Key:
[1] = Selectivity index, ratio of IC50 for African green monkey Vero cells to IC50 for Trypanosoma cruzi MHOM/Pe/2011/Arequipa;DTU 5; type: toxicity; conditions: read-out: Selectivity Index
Method in brief: (§1)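 SI = Vero IC50 / epimastigote IC50. Vero cells were grown in RPMI-1640 with 10% FBS, seeded at 0.8 × 10^4 cells/well, exposed to 10.0–200.0 µM for 72 h, then given MTT for 4 h. Epimastigotes were grown in MTL with 10% FBS at 28 °C, 5 × 10^5/mL, exposed to 6.3–50 µM for 48 h, then resazurin for 24 h (570/600 nm). IC50s came from nonlinear regression.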

[2] = Toxicity in BALB/c mouse infected with Trypanosoma cruzi MHOM/Pe/2011/Arequipa;DTU 5 bloodstream trypomastigote assessed as change in serum alanine aminotransferase level in chronic phase at 20 mg/kg/day, po administered for 5 consecutive days starting from day 70 post infection measured on day 100 post infection relative to control; type: organism-based; conditions: in vivo
Method in brief: (§2)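 Female BALB/c mice (10–12 weeks, 14–20 g; groups of three) were infected i.p. with 5 × 10^5 Arequipa bloodstream trypomastigotes. Dosing was oral at 20 mg/kg/day for 5 days, from day 8 pi (acute) or day 70 pi (chronic), as a 2 mg/ml suspension in 5% DMSO/0.5% HPMC; controls received vehicle. Cyclophosphamide 200 mg/kg i.p. was given at day 80 pi. Serum was collected 2 days post-treatment and at necropsy by cardiac puncture and compared with infected untreated controls.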

Trypanosoma cruzi [3] = experiment: (§3) Antitrypanosomal activity against Trypanosoma cruzi MHOM/Pe/2011/Arequipa;DTU 5 bloodstream trypomastigote infected in BALB/c mouse assessed as parasite-free muscle in chronic phase at 20 mg/kg/day, po administered for 5 consecutive days starting from day 70 post infection followed by cyclophosphamide induced immunosuppression on day 80 post infection measured after day 100 post infection by PCR method relative to control; type: functional
Method in brief: (§4)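 Female BALB/c mice (10–12 weeks, three per group) were infected i.p. with 5 × 10^5 Arequipa bloodstream trypomastigotes. Dosing was oral, 20 mg/kg/day for 5 days, as a suspension in 5% DMSO/0.5% HPMC. Cyclophosphamide 200 mg/kg i.p. was given at day 80 pi. At necropsy (day 100) tissues were tested by PCR on the splice leader region (primers TC/TC1, 300 bp). Scored as x/3 mice positive.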

Trypanosoma cruzi [4] = experiment: Antitrypanosomal activity against Trypanosoma cruzi MHOM/Pe/2011/Arequipa;DTU 5 epimastigote assessed as depolarization of mitochondrial membrane at IC50 measured after 72 hrs by rhodamine 123 and acridine orange staining based flow cytometry relative to control; type: functional
Method in brief: (§5)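 They were stained with rhodamine 123 or acridine orange and analysed by flow cytometry. Index of variation = (TM−CM)/CM, from median fluorescence of treated (TM) and untreated (CM) parasites.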

Trypanosoma cruzi [5] = experiment: as §3, with “acute” for “chronic”, “8” for “70”; type: functional; method in brief: as §4
Trypanosoma cruzi [6] = experiment: as §3, with “spleen” for “muscle”, “acute” for “chronic”, “8” for “70”; type: functional; method in brief: as §4
[7] = Toxicity in BALB/c mouse infected with Trypanosoma cruzi MHOM/Pe/2011/Arequipa;DTU 5 bloodstream trypomastigote assessed as increase in serum alanine aminotransferase level in chronic phase at 20 mg/kg/day, po administered for 5 consecutive days starting from day 70 post infection and measured at day 76 post infection relative to control; type: organism-based; conditions: in vivo; method in brief: as §2
Trypanosoma cruzi [8] = experiment: Trypanocidal activity against Trypanosoma cruzi trypomastigote form infected in African green monkey Vero cells measured after 48 hrs by resazurin dye based assay; type: functional, organism-based
Trypanosoma cruzi [9] = experiment: as §3, with “spleen” for “muscle”; type: functional; method in brief: as §4
[10] = Selectivity index, ratio of IC50 for African green monkey Vero cells to IC50 for Trypanosoma cruzi MHOM/Pe/2011/Arequipa; DTU 5 trypomastigote forms; type: toxicity; conditions: read-out: Selectivity Index
Method in brief: (§6)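 Bloodstream trypomastigotes were taken from BALB/c mice by cardiac puncture and diluted in RPMI with 10% FBS at 2 × 10^6/mL. They were incubated with 3.1–50.0 µM for 24 h at 37 °C in 5% CO2 and counted in a Neubauer chamber. Triplicate, at least three experiments; nonlinear regression.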

Vero = experiment: Cytotoxicity against African green monkey Vero cells measured after 72 hrs by MTT assay; type: cell-based; conditions: Chlorocebus sabaeus
Method in brief: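 Log-phase Vero cells (0.8 × 10^4/well) in RPMI-1640 + 10% heat-inactivated FBS at 37 °C, 5% CO2 were exposed 72 h to serial dilutions (10.0–200.0 µM; stocks in DMSO). MTT was then added for 4 h and absorbance read. Quadruplicates, three experiments; IC50 by nonlinear regression.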

[11] = Selectivity index, ratio of IC50 for African green monkey Vero cells to IC50 for Trypanosoma cruzi MHOM/Pe/2011/Arequipa; DTU 5 amastigote forms; type: toxicity; conditions: read-out: Selectivity Index
Method in brief: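 Vero cells (1 × 10^4/well) were infected with trypomastigotes at MOI 10:1 for 24 h and washed with PBS. They were then exposed to 3.1–50 µM for 72 h at 37 °C in 5% CO2, and amastigotes were counted after Giemsa staining. Triplicates in two determinations; nonlinear regression.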

Trypanosoma cruzi [12] = experiment: Antitrypanosomal activity against Trypanosoma cruzi MHOM/Pe/2011/Arequipa;DTU 5 epimastigote assessed as inhibition of DNA and RNA levels at IC50 measured after 72 hrs by acridine orange staining based flow cytometry relative to control; type: functional; set-up: scale not given: the % may be the effect or the level left; method in brief: as §5
Trypanosoma cruzi [13] = experiment: as §3, with “heart” for “muscle”; type: functional; method in brief: as §4
Trypanosoma cruzi [14] = experiment: as §3, with “trypomastigotes” for “trypomastigote”, “stomach” for “muscle”; type: functional; method in brief: as §4
[15] = Selectivity index, ratio of IC50 for African green monkey Vero cells to IC50 for Trypanosoma cruzi IRHOD/CO/2008/SN3;DTU 1; type: toxicity; conditions: read-out: Selectivity Index; method in brief: as §1
[16] = (§7) Toxicity in BALB/c mouse infected with Trypanosoma cruzi MHOM/Pe/2011/Arequipa;DTU 5 bloodstream trypomastigote assessed as decrease in serum uric acid level in acute phase at 20 mg/kg/day, po administered for 5 consecutive days starting from day 8 post infection and measured at day 14 post infection by biochemical analysis relative to control; type: organism-based; set-up: scale not given: the % may be the effect or the level left; conditions: in vivo; method in brief: as §2
Trypanosoma cruzi [17] = experiment: as §3, with “brain” for “muscle”, “acute” for “chronic”, “8” for “70”; type: functional; method in brief: as §4
Trypanosoma cruzi [18] = experiment: Antitrypanosomal activity against Trypanosoma cruzi MHOM/Pe/2011/Arequipa;DTU 5 epimastigote assessed as effect on L-alanine excretion at IC50 after 72 hrs by H NMR method relative to control; type: functional, organism-based
Method in brief: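 Cells were spun at 800 × g for 10 min and culture supernatants analysed by 1H NMR. Catabolite peaks were expressed as % variation versus untreated parasites.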

[19] = Selectivity index, ratio of IC50 for African green monkey Vero cells to IC50 for Trypanosoma cruzi IRHOD/CO/2008/SN3;DTU 1 trypomastigote forms; type: toxicity; conditions: read-out: Selectivity Index; method in brief: as §6
[20] = as §7, with “increase” for “decrease”, “alanine aminotransferase” for “uric acid”; type: organism-based; conditions: in vivo; method in brief: as §2

O=C(CCN1CCN(c2ccc(Cl)cc2)CC1)c1ccc(O)cc1
selectivity ratio [1]: 5.6 | Activity [2]: > 10% | Activity (Trypanosoma cruzi [3]): 63% | Activity (Trypanosoma cruzi [4]): 67.6% | Activity (Trypanosoma cruzi [5]): 50% | Activity (Trypanosoma cruzi [6]): 50% | Activity [7]: <= 10% | IC50 (Trypanosoma cruzi [8]): 6.8 µM | Activity (Trypanosoma cruzi [9]): 63% | selectivity ratio [10]: 141 | IC50 (Vero): 104 µM | selectivity ratio [11]: 20.4 | Activity (Trypanosoma cruzi [12]): -5.1% | Activity (Trypanosoma cruzi [13]): 63% | Activity (Trypanosoma cruzi [14]): 63% | selectivity ratio [15]: 8.6 | Activity [16]: <= 10% | Activity (Trypanosoma cruzi [17]): 50% | Activity (Trypanosoma cruzi [18]): Active | selectivity ratio [19]: 50.9 | Activity [20]: > 40%

O=C(Cn1ccnc1[N+](=O)[O-])NCc1ccccc1 [BENZNIDAZOLE]
selectivity ratio [1]: > 7.6 | Activity [2]: > 10% | Activity (Trypanosoma cruzi [3]): 38% | Activity (Trypanosoma cruzi [4]): 15.2% | Activity (Trypanosoma cruzi [5]): 25% | Activity (Trypanosoma cruzi [6]): 25% | Activity [7]: > 40% | IC50 (Trypanosoma cruzi [8]): 4.1 µM | Activity (Trypanosoma cruzi [9]): 38% | selectivity ratio [10]: > 32.5 | IC50 (Vero): > 200 µM | selectivity ratio [11]: > 67.2 | Activity (Trypanosoma cruzi [12]): -4.7% | Activity (Trypanosoma cruzi [13]): 38% | Activity (Trypanosoma cruzi [14]): 38% | selectivity ratio [15]: > 13.1 | Activity [16]: <= 30% | Activity (Trypanosoma cruzi [17]): 25% | Activity (Trypanosoma cruzi [18]): Active | selectivity ratio [19]: > 6 | Activity [20]: > 40%

O=C(CCN1CCN(c2ccc(C(F)(F)F)cc2)CC1)c1ccc(O)cc1
selectivity ratio [1]: 4.7 | Activity [2]: > 10% | Activity (Trypanosoma cruzi [3]): 50% | Activity (Trypanosoma cruzi [4]): 54.4% | Activity (Trypanosoma cruzi [5]): 13% | Activity (Trypanosoma cruzi [6]): 13% | Activity [7]: > 40% | IC50 (Trypanosoma cruzi [8]): 9.4 µM | Activity (Trypanosoma cruzi [9]): 50% | selectivity ratio [10]: 123 | IC50 (Vero): 107 µM | selectivity ratio [11]: 17.4 | Activity (Trypanosoma cruzi [12]): -4.2% | Activity (Trypanosoma cruzi [13]): 50% | Activity (Trypanosoma cruzi [14]): 50% | selectivity ratio [15]: 8.5 | Activity [16]: <= 20% | Activity (Trypanosoma cruzi [17]): 13% | Activity (Trypanosoma cruzi [18]): Active | selectivity ratio [19]: 51 | Activity [20]: > 40%
